Values after ≈ are worked out from the molar mass of the structure shown.
Experiments:
[1] = test system: Human immunodeficiency virus 1; experiment: Antiviral activity against HIV1 infected human CEM-SS cells; type: functional, organism-based; conditions: Human immunodeficiency virus 1, CEM-SS
[2] = Cytotoxicity against human CEM-SS cells; type: cell-based
[3] = test system: Human immunodeficiency virus 1; experiment: Antiviral activity against HIV1 infected human MT4 cells; type: functional, organism-based; conditions: Human immunodeficiency virus 1, MT4
[4] = Cytotoxicity against human MT4 cells; type: cell-based
[5] = test system: Human immunodeficiency virus 1; experiment: Antiviral activity against HIV1 infected human thymidine kinase-deficient CEM cells; type: functional, organism-based; conditions: Human immunodeficiency virus 1, CCRF-CEM
[6] = Cytotoxicity against human thymidine kinase-deficient CEM cells; type: cell-based, CCRF-CEM
[7] = Lipophilicity, log P of the compound; type: physicochemical; conditions: octanol/water
Method in brief: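 Log P values were calculated with software, not measured experimentally.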

[8] = Stability in human CEM-SS cell culture medium; type: ADME, cell-based
Method in brief: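 Compound at an initial 50 µM was incubated in culture medium of 90% RPMI 1640 plus 10% fetal calf serum, heat-inactivated 30 min at 56 °C. Analysis was by on-line ISRP-cleaning HPLC (0–80% acetonitrile in 20 mM TEAA pH 6.9, 267 nm) with HPLC/MS or co-injection identification. Half-lives came from pseudo-first-order exponential fits. Mean of three experiments.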

[9] = Stability in human CEM-SS cell extracts; type: ADME, cell-based
Method in brief: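 CEM-SS cell extracts were incubated with compound at an initial 50 µM. Samples were analysed by on-line ISRP-cleaning HPLC (0–80% acetonitrile gradient in 20 mM TEAA pH 6.9, detection 267 nm), with metabolites identified by HPLC/MS or co-injection. Half-lives came from pseudo-first-order mono- or polyexponential regression. Mean of three experiments.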

[10] = Chemical stability in water at pH 6.8; type: physicochemical
Method in brief: (§1)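 Compound at an initial 50 µM was incubated in water (pH 6.8) or RPMI 1640 (pH 7.5). Samples were analysed by on-line ISRP-cleaning HPLC: TEAA 20 mM pH 6.9 wash, then 0–80% acetonitrile gradient, UV 267 nm. Products were identified by HPLC/MS or co-injection. Half-lives came from pseudo-first-order mono- or polyexponential fits of peak areas. Mean of two experiments.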

[11] = Chemical stability in RPMI1640 medium at pH 7.5; type: physicochemical; method in brief: as §1
[12] = Aqueous solubility of the compound; type: physicochemical

For `Cc1cn([C@H]2C[C@H](N=[N+]=[N-])[C@@H](CO)O2)c(=O)[nH]c1=O` [ZIDOVUDINE], the EC50 [1] was 3 nM, the CC50 [2] was greater than 100000 nM and the EC50 [3] was 15 nM. It also gave a CC50 [4] greater than 100000 nM, an EC50 [5] greater than 100000 nM and a CC50 [6] greater than 100000 nM.

With `Cc1cn([C@H]2C[C@H](N=[N+]=[N-])[C@@H](COP(=O)(OCCSC(=O)C(C)(C)N)Oc3ccccc3)O2)c(=O)[nH]c1=O` (stereo partly specified) the EC50 [1] was 9 nM, the CC50 [2] was greater than 120000 nM and the EC50 [3] was 54 nM. It also gave a CC50 [4] greater than 120000 nM, an EC50 [5] of 90000 nM and a CC50 [6] greater than 120000 nM. The logP ([7]; read-out: logP) was 2, the half-life [8] was less than 0.0167 h and the half-life [9] was 0.133 h. It also gave a half-life [10] greater than 144 h and a half-life [11] of 0.1 h.

`Cc1cn([C@H]2C[C@H](N=[N+]=[N-])[C@@H](COP(=O)(OCCSC(=O)C(C)(CO)CO)Oc3ccccc3)O2)c(=O)[nH]c1=O` (stereo partly specified) gave an EC50 [1] of 12 nM, a CC50 [2] greater than 150000 nM and an EC50 [3] of 74 nM. The CC50 [4] was greater than 150000 nM, the EC50 [5] was greater than 100000 nM and the CC50 [6] was greater than 150000 nM. The logP ([7]; read-out: logP) was 2, the half-life [8] was 211 h and the half-life [9] was 178 h. The solubility [12] was 60600 µg/mL (≈ 101 mM).

Compound `Cc1cn([C@H]2C[C@H](N=[N+]=[N-])[C@@H](COP(=O)(OCCSC(=O)C(C)(C)C)Oc3ccccc3)O2)c(=O)[nH]c1=O` (stereo partly specified) has an EC50 [1] of 15 nM, a CC50 [2] greater than 10000 nM and an EC50 [3] of 810 nM. The CC50 [4] was greater than 10000 nM, the EC50 [5] was 450 nM and the CC50 [6] was greater than 10000 nM. For the same compound, the logP [7] was 2, the half-life [8] was 607 h and the half-life [9] was 1.5 h. The solubility [12] was 57 µg/mL (≈ 0.1 mM).

Compound `Cc1cn([C@H]2C[C@H](N=[N+]=[N-])[C@@H](COP(=O)(OCCSC(=O)C(C)(C)CO)Oc3ccccc3)O2)c(=O)[nH]c1=O` (stereo partly specified) has an EC50 [1] of 6 nM, a CC50 [2] greater than 130000 nM and an EC50 [3] of 30 nM. For the same compound, the CC50 [4] was greater than 130000 nM, the EC50 [5] was 3900 nM and the CC50 [6] was greater than 130000 nM. It also gave a logP ([7]; read-out: logP) of 2, a half-life [8] of 331 h and a half-life [9] of 14.8 h. The solubility [12] was 6640 µg/mL (≈ 11.4 mM).

In the case of `Cc1cn([C@H]2C[C@H](N=[N+]=[N-])[C@@H](COP(=O)(OCCSC(=O)C(C)(C)NC(=O)OC(C)(C)C)Oc3ccccc3)O2)c(=O)[nH]c1=O` (stereo partly specified), the half-life [8] is reported as 338 h, the half-life [9] is reported as 40.8 h and the half-life [10] is reported as greater than 480 h. The half-life [11] was greater than 288 h.

`Cc1cn([C@H]2C[C@H](N=[N+]=[N-])[C@@H](COP(=O)(OCCSC(=O)[C@@H](NC(=O)OC(C)(C)C)C(C)C)Oc3ccccc3)O2)c(=O)[nH]c1=O` (stereo partly specified) showed a half-life [8] of 197 h, a half-life [9] of 106 h and a half-life [10] greater than 960 h. The half-life [11] was greater than 216 h.

In the case of `Cc1cn([C@H]2C[C@H](N=[N+]=[N-])[C@@H](COP(=O)(OCCSC(=O)[C@@H](N)C(C)C)Oc3ccccc3)O2)c(=O)[nH]c1=O` (stereo partly specified), the EC50 [1] is reported as 1 nM, the CC50 [2] is reported as greater than 120000 nM and the EC50 [3] is reported as 4 nM. For the same compound, the CC50 [4] was greater than 120000 nM, the EC50 [5] was 81000 nM and the CC50 [6] was greater than 120000 nM. For the same compound, the logP ([7]; read-out: logP) was 2, the half-life [8] was less than 0.0167 h and the half-life [9] was less than 0.0167 h. It also gave a half-life [10] of 1820 h and a half-life [11] of less than 0.0167 h.
